An excerpt weighted towards active compounds, which were near 2.8% of everything screened.
T cruzi repl = blocks replication of Trypanosoma cruzi | T. cruzi beta-gal in NIH3T3, luminescence, 90 h | inhibition, % (concentration not given with the values) | 300,000 tested, 1.4% active;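 active means mean inhibition across valid replicates above about 55%, limit read from the data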;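 further: signal also drops with host cell toxicity which is not excluded here; 0% = plate median of DMSO wells and 100% = zero luminescence signal; higher percent means less beta-gal luminescence so fewer parasites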
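System: mouse NIH/3T3 fibroblasts infected with β-gal-expressing T. cruzi Tulahuen C4 / Input: NIH/3T3 cells, 5,000 per well / Buffer or medium: Low-serum DMEM with 2% FBS / Probe or stimulus: 5000 reporter trypomastigotes per well / Schedule: ≥90 h infection period, 3 h prior cell attachment / Measured by: GalScreen luminescence, 60 min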
UBC13 polyUb = inhibitors of human UBC13 polyubiquitin chain formation; P61088; TR-FRET; inhibition, % at 20 µM; 330,000 tested, 0.47% active; AID 485273; in the data active means inhibition above about 45%, passing the limit was not always enough
Target sequence (P61088 whole entry, looked up): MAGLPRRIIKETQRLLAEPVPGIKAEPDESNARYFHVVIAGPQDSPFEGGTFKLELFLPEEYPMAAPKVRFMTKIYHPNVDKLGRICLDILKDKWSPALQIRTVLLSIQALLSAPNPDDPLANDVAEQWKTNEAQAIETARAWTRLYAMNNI
PP1 counter = counter-screen for PP5 inhibitors: inhibitors of human PP1-alpha; P62136; purified PP1alpha, OMFP fluorescence; inhibition, % at 6.7 µM; 320,000 tested, 0.9% active;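 active means inhibition above the mean inhibition of all tested compounds plus 3 SD, computed separately for each screening campaign, cut at about 15% in these data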
Target sequence (P62136 whole entry, looked up): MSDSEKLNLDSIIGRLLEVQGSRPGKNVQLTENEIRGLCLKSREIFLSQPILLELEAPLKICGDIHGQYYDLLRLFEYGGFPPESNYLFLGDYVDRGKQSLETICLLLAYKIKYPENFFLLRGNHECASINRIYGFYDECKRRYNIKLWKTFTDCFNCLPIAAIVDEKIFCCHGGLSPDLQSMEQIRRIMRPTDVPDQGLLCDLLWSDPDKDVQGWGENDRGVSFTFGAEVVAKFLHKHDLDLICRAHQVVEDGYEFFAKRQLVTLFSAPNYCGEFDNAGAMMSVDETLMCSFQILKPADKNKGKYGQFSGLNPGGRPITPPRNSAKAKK
AI-2 QS mod = Vibrio harveyi AI-2 quorum sensing modulation. 300,000 tested, 0.4% active. activity change, % at 7.5 µM. Vibrio harveyi JMH597 AI-2 luminescence/OD600 ratio, 9 h; active compounds read low; strain lacks LuxN and CqsS sensors; 0 = neutral-control median. AID 2094; in the data active means activity change below about -75%, passing the limit was not always enough;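 further: luminescence divided by OD600 gain over 9 h not by final OD600 alone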
pCIP destab = p/CIP protein destabilization; Q05BA5; F442A p/CIP-EGFP cells, EGFP fluorescence, 16 h; decrease of EGFP signal, % at 10 µM; 290,000 tested, 0.01% active;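 active means EGFP signal decrease of at least 30% at 10 µM or well 3 SD below plate mean, unless failing retest; inactive means the rest, including hits failing retest or dose response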
PP1 confirm = confirmation of human PP1 phosphatase inhibitors; inhibition, % at 6.7 µM; AID 2358; 1,900 tested, 52% active; purified PP1alpha, OMFP substrate fluorescence; shares compounds with PP1 counter;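 active means mean PP1 inhibition above a set limit taken from the earlier primary screen, cut at about 15% in these data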
PP5 inh counter = counter-screen for PP1 inhibitors: human PP5 phosphatase inhibition; shares compounds with PP1 counter; purified PP5c, OMFP fluorescence; inhibition, % at 6.7 µM; 1,900 tested, 4% active;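 active means mean PP5 inhibition over triplicate wells above about 9.5% taken from the earlier PP1 screen, limit read from the data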
An asterisk follows results filed as active; ? = inconclusive; · = no result given.

SMILES | T cruzi repl | UBC13 polyUb | PP1 counter | AI-2 QS mod | pCIP destab | PP1 confirm | PP5 inh counter
CCOC(=O)c1cc(-c2ccccc2)sc1NC(=O)C(C)N1C(=O)NC(C)(c2ccc(Cl)cc2)C1=O (stereo unspecified) | 50 | 4 | 22* | 16 | 6 | 11 | 1
COc1ccc(NC(=O)C(CCCCNC(=O)OC(C)(C)C)NC(=O)OCc2ccccc2)cc1 (stereo unspecified) | 3 | -4 | 2 | -3 | -9 | · | ·
Cc1cccc2sc(NNC(=O)c3ccc(S(=O)(=O)N4CC(C)CC(C)C4)cc3)nc12 (stereo unspecified) | 66* | -13 | 23* | 102 | 2 | 19* | 0
CC(=O)OCC(=O)N1N=C(c2ccc3ccccc3c2)CC1c1ccccc1 (stereo unspecified) | 6 | 6 | 4 | 26 | 7 | · | ·
Oc1c(I)cc(Cl)c2cccnc12 | -3 | -35 | 19* | -108* | 5 | 12 | 5
COc1ccc(CNC(=O)CSc2ncn[nH]2)cc1OC | -5 | -1 | 0 | -3 | -14 | · | ·
O=C(Nc1nc(-c2ccccn2)cs1)C1COc2ccccc2O1 (stereo unspecified) | · | -27 | 29* | · | -1 | 41* | -1
CCC(=O)N1CCc2cc(Br)cc(S(=O)(=O)N(C)c3ccc(OC)cc3OC)c21 | 36 | 0 | 0 | 20 | 4 | · | ·
CN(CC(O)CON=C1c2ccccc2-c2ccccc21)S(=O)(=O)c1ccc(Br)cc1 (stereo unspecified) | 44 | 12 | 41* | 15 | 3 | -2 | -2
O=C(N/N=C/c1ccc(O)cc1O)C(=O)N/N=C/c1ccc(O)cc1O | -13 | 14 | 53* | -86* | 4 | 30* | -7
NC(=O)c1oc2ccccc2c1NC(=O)c1nc2ccccc2s1 | 8 | -2 | 25* | 10 | 6 | 16* | -6
COc1cccc(NC(=O)CN(C)C(=O)c2cccc(S(=O)(=O)N3c4ccccc4CC3C)c2)c1 (stereo unspecified) | · | 5 | · | · | · | · | ·
O=[N+]([O-])c1cc(CN2CCN(c3ccccc3)CC2)c(O)c2ncccc12 | 58* | -43 | 19* | 55 | -1 | 29* | 1
Cc1ccc(Nc2nc(-c3sc(C)nc3C)cs2)cc1 | 6 | 1 | 0 | -9 | -4 | · | ·
COc1ccc(-c2ccc(-c3nc4c(c(=O)[nH]c(=O)n4Cc4ccccc4)n3C)o2)c([N+](=O)[O-])c1 | 14 | -28 | -2 | 1 | 1 | · | ·
O=C(COc1ccc([N+](=O)[O-])cc1)Nc1nc(-c2ccccn2)cs1 | 61* | -24 | 41* | -21 | · | 37* | 0
CC1CN(C(C)C(=O)NC(c2ccccc2)c2ccccc2)CC(C)O1 (stereo unspecified) | -8 | -3 | 0 | -2 | 3 | · | ·
O=c1c(C=NCCCn2ccnc2)c(-c2ccccc2)[nH]n1-c1nc2ccccc2s1 | -8 | 0 | 29* | 18 | 2 | 2 | -1
Cc1ccc(C)c(NC(=O)CSc2nc3nc(-c4cccs4)cc(C(F)(F)F)c3c(=O)[nH]2)c1 | -9 | 11 | 23* | 18 | -15 | 14 | -1
O=C(COc1coc(CN2CCCc3ccccc32)cc1=O)Nc1ccc([N+](=O)[O-])cc1 | 1 | -22 | 21* | 13 | · | 4 | -4
COc1ccc(CCNC(=O)C2CCC(=O)N2S(=O)(=O)c2ccc(C)cc2)cc1 (stereo unspecified) | -6 | 0 | 3 | 18 | 1 | · | ·
Cc1sc(NC(=O)C2C3CCC(O3)C2C(=O)O)nc1-c1ccc(CC(C)C)cc1 (stereo unspecified) | -9 | -10 | 78* | 2 | -15 | 35* | 38*
COc1ccccc1NC(=O)CSc1nc2ncccc2[nH]1 | -8 | 9 | -1 | 15 | 4 | · | ·
CC(Oc1ccc(Br)cc1)C(=O)Nc1nc(-c2ccccn2)cs1 (stereo unspecified) | 69* | 1 | 31* | -60 | 1 | 32* | -2
Cc1ccc(NC(=O)Nc2nnc(-c3ccncc3)s2)cc1C | 35 | -18 | 25* | -16 | -13 | 29* | -3
SMILES | T cruzi repl | UBC13 polyUb | PP1 counter | AI-2 QS mod | pCIP destab | PP1 confirm | PP5 inh counter
CC(=O)N1CCN(C(=O)COC(=O)c2oc3ccccc3c2C)CC1 | · | 10 | -5 | · | · | · | ·
CC(C)(C)OC(=O)N[C@@H](CCCCNC(=O)OCc1ccccc1)c1nnc([C@H](CCCCNC(=O)OCc2ccccc2)NC(=O)OC(C)(C)C)o1 | 48 | -15 | 23* | 4 | 0 | 13 | 2
CNS(=O)(=O)c1cc(NC(=O)c2cncn2-c2ccccc2)ccc1C | 2 | 4 | 1 | 18 | -12 | · | ·
CC(C)(C)c1cc(Br)ccc1OCC(=O)Nc1ncn[nH]1 | 4 | -24 | 23* | 32 | -2 | 20* | -2
CC(C)N(Cc1ccccc1)C(=O)c1ccc2nsnc2c1 | -1 | 2 | -3 | 20 | -17 | · | ·
COc1ccc2sc(-c3ccc(S(C)(=O)=O)cc3)c(C(=O)NCCCN3CCCC3=O)c2c1 | · | 26 | · | · | · | · | ·
O=C(O)c1cc(NC(=O)c2ccccc2F)cc(NC(=O)c2ccccc2F)c1 | -10 | -9 | 1 | · | -6 | · | ·
CCCCCCCCC[n+]1cccc2c3ccccc3ccc21 | 59* | 28 | 19* | 1 | 4 | -11 | -2
N#Cc1ccc(-c2ccc3c(c2)OCO3)nc1SCC(=O)OCc1ccccc1 | 1 | ? | 18* | 8 | 4 | 10 | 1
Cc1nnc2sc(-c3ccc(NC(=O)CSc4ccc(Cl)cc4)cc3)nn12 | 14 | 0 | 18* | -24 | -1 | 5 | 1
Cc1nnc2c(N3CCN(CCO)CC3)nc3ccccc3n12 | 1 | -2 | 3 | 1 | -10 | · | ·
O=C(Nc1ccc(N2CCCC2)cc1)c1ccc([N+](=O)[O-])cc1Cl | 21 | -23 | 2 | 31 | 12 | · | ·
CCN(CC)S(=O)(=O)c1ccc(C(=O)Nc2cc(S(=O)(=O)N3CCOCC3)ccc2O)cc1 | · | -2 | · | · | · | · | ·
Cc1ccc(NC(=O)c2cccc(S(=O)(=O)N(C)C3CCCCC3)c2)nc1 | 14 | 1 | 3 | 29 | · | · | ·
CC(=O)c1cn(CC(=O)NCc2ccco2)c2ccccc12 | -14 | 16 | -1 | 11 | -7 | · | ·
CCOc1ccc(NCc2nnc(SCc3ccc(Cl)cc3)n2-c2ccccc2)cc1 | 13 | 9 | 18* | 7 | -5 | 1 | 3
CC(C)=CCC12Oc3cc(O)ccc3C1(O)Oc1cc3c(c(O)c1C2=O)C=CC(C)(C)O3 (stereo unspecified) | 19 | 2 | -3 | 34 | · | · | ·
CC(=O)c1sc2c(c1OC(=O)c1ccc(Cl)cc1Cl)c(=O)n(-c1ccccc1)c(=S)n2-c1ccccc1 | 8 | -4 | 38* | 19 | -6 | 10 | -2
COc1ccccc1OCCNC(=O)c1cccc(S(=O)(=O)N2CCN(C)CC2)c1 | -5 | 17 | -1 | 7 | -1 | · | ·

Screening data: PubChem, several laboratories
